Source: PubChem BioAssay
APP 5'UTR act – activates APP 5'UTR luciferase reporter | activation, % at 2 µM | SH-SY5Y APP 5'UTR luciferase reporter, luminescence; zero percent = DMSO vehicle wells | actives 1% (n = 190,000) | AID 1276;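 active = activation above a set limit, based on mean plus 3 SD of controls, cut at about 140% in these data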
STAT1 blocker – reduces IFN-gamma driven STAT1 reporter signal. actives 0.35% (n = 200,000). inhibition, % at 5.5 µM. NIH 3T3 STAT1-luciferase reporter, luminescence;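 active = inhibition above a set limit, the mean inhibition across all tested compounds plus 3 SD, cut at about 34% in these data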;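 note: 0% = IFN-gamma with DMSO and 100% = IFN-gamma with 300 µM nifuroxazide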
STAT3 blocker – inhibitors of IL-6 induced STAT3 signaling | U3A cells, IL-6 STAT3-luciferase reporter, luminescence; host cell line lacks STAT1 | inhibition, % at 5.5 µM | actives 0.89% (n = 190,000);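 active = inhibition above the mean inhibition across all screened compounds plus 3 SD, cut at about 44% in these data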;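 note: 0% = DMSO only wells and 100% = 100 µM nifuroxazide control wells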
NF-kB neuron act – compounds increasing NF-kB expression in human neuronal cells; NF-kB reporter expression; hits give high values; fold change at 12.5 µM; actives 1.6% (n = 190,000); AID 1239; in the data active = fold change above about 3.3
STAT1 act-1 – increases IFN-gamma driven STAT1 reporter signal | activation (% of control), % at 5.5 µM | NIH 3T3 STAT1-luciferase reporter, luminescence; 100% = IFN-gamma alone, no compound | actives 2.6% (n = 200,000);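 active = activation above the screen-wide mean activation plus 3 SD, cut at about 130% in these data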;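 note: raw ratio to IFN-gamma control signal so 100% means no change and 0% no light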
STAT3 act-1 – activators of IL-6 induced STAT3 signaling | U3A cells, IL-6 STAT3-luciferase reporter, luminescence; 100% = signal with IL-6 EC80 alone | activation (% of control), % at 5.6 µM | actives 0.91% (n = 190,000);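 active = activation above the screen-wide mean of compound activation plus 3 SD, cut at about 130% in these data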;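 note: 0% = background luminescence of wells with medium and substrate only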
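System – human U3A cells carrying STAT3-luciferase construct · Probe or stimulus – Interleukin-6, 33 ng/mL · Schedule – compound 1 h, then IL-6 6 h at 37 °C · Signal – luminescence from STAT3-driven luciferase reporter · Evaluation – percent of IL-6-only median luminescence · Benchmarks – IL-6-only high control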
STAT3 act-2 – confirmation of STAT3 signaling activators; shares compounds with STAT3 act-1; U3A STAT3-luciferase reporter, IL-6 potentiation, luminescence; U3A cells lack STAT1; 100 means same as IL-6 alone; potentiation (% of control), % at 5.7 µM; actives 64% (n = 1,200);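 active = percent activation of the STAT3 luciferase reporter above a set limit taken from the earlier primary screen, cut at about 130% in these data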;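 note: 0% = background signal of medium plus substrate and 100% = median of IL-6 with DMSO wells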
NFkB act 2 – counter-screen for STAT3 activators: NF-kappaB activation; shares compounds with STAT3 act-1; human cells, NF-kappaB reporter activation; activation (% of control), % at 5.7 µM; actives 11% (n = 1,200); in the data active = activation above about 120%;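 note: reporter induced by TNF-alpha stimulation; 100% = median of stimulated DMSO wells and 0% = no signal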
STAT1 act-2 – counter-screen for STAT3 activators: STAT1 activation; AID 1318; shares compounds with STAT3 act-1; activation (% of control), % at 5.7 µM; NIH 3T3 STAT1-luciferase reporter, IFN-gamma, luminescence; actives 13% (n = 1,200);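 active = activation above the solvent-only control well mean plus 3 SD, set per screening run, cut at about 120% in these data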;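 note: 100% = IFN-gamma with DMSO median signal so 100% means no change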
An asterisk follows results filed as active; · = no result given. The list is not random: actives were taken first. Their share in the collection is about 4.9%.

SMILES	APP 5'UTR act	STAT1 blocker	STAT3 blocker	NF-kB neuron act	STAT1 act-1	STAT3 act-1	STAT3 act-2	NFkB act 2	STAT1 act-2
CC1=C(C(=O)OC2CCCC2)C(c2coc3ccccc3c2=O)C2=C(CCCC2=O)N1 (centres undefined)	4	3	-37	1.1	99	137*	125	95	92
CCOC(=O)COc1ccc2ccccc2c1/C=C/[N+](=O)[O-]	-62	-2	8	2	102	91	·	·	·
Cc1cc(N2CCCCC2)n2nc(C)c(-c3ccccc3)c2n1	1	-9	4	1.4	108	99	·	·	·
CCn1cnc2cc(NCc3ccncc3)ccc21	7	-2	3	0.96	107	99	·	·	·
CCc1ccc(OCC(=O)N/N=C2\CC(=O)c3ccccc32)cc1	-16	-2	-58	0.59	102	146*	128	110	117
COc1ccc(OC)c(Nc2nc3nonc3nc2N2CCCCC2)c1	-9	4	-72	1.1	96	163*	99	112	113
CCN1/C(=C/c2cc[n+](CCCS(=O)(=O)[O-])c3ccccc23)Sc2ccccc21	12	1	4	0.78	98	99	·	·	·
Cc1ccc(S(=O)(=O)N2CCOCC2)cc1C(=O)NNC(=O)c1ccoc1C	1	5	1	1.1	94	100	·	·	·
S=C1NCCOCCNC(=S)NCCOCCOCCN1	16	-4	-5	0.95	101	107	·	·	·
CCOC(=O)c1[nH]cnc1C(=O)Nc1ccc(Cl)cc1	3	-21	23	1.2	118	83	·	·	·
Cc1ccc(CNC(=O)c2cc3c(-c4ccc(Cl)cc4)nn(C)c3s2)o1	6	26	-55	0.78	76	155*	152*	110	106
Cc1cccc(CSc2nc3c(cc2C#N)CCC3)c1	6	-3	4	1.2	102	99	·	·	·
O=C(COc1ccccc1Cl)Nc1cc(Cl)ccc1O	29	2	-74	1.2	96	166*	161*	100	94
CCOC(=O)c1[nH]c2ccc(OC)cc2c1NS(=O)(=O)c1ccc(OC)cc1OC	20	4	-1	1.1	96	103	·	·	·
Cc1ccc(NCc2ccc(O)c3ncccc23)cc1	7	-9	2	1.4	107	100	·	·	·
O=C(c1cc2c(s1)CCCC2)N1CCN(S(=O)(=O)c2ccccc2C(F)(F)F)CC1	-11	0	-50	0.8	100	139*	116	108	102
CCOc1ccccc1OCCNC1CCCC1	-17	1	9	1.1	99	96	·	·	·
N#Cc1c(C(F)(F)F)cc(-c2ccc(Cl)c(Cl)c2)nc1SCCN1CCOCC1	-7	12	-62	0.95	89	160*	146*	103	91
O=C(O)C1Cc2[nH]cnc2C(c2ccccc2O)N1 (centres undefined)	13	7	-48	0.9	94	143*	172*	103	115
COC(=O)c1sccc1NC(=O)Nc1cccc(F)c1	4	-29	-43	0.8	127	150*	131	121*	135*
Cc1ccc(C)c(N=Nc2nc3ccccc3n2C)c1	161*	-28	-74	3.9*	126	176*	223*	154*	237*
Cc1nnc(SCC(=O)NC2CC2)n1CC1CCCO1 (centres undefined)	-5	0	3	1.2	98	103	·	·	·
CC(Sc1nnc2ccccn12)C(=O)Nc1ccc2c(c1)OCO2 (centres undefined)	-13	-5	2	1.4	104	101	·	·	·
CC(C)NC(=O)c1cc2c(-c3ccc(Cl)cc3)nn(C)c2s1	-12	6	-58	1	95	158*	150*	109	105
O=C(c1cccs1)n1nc(-c2cccnc2)nc1NCc1ccco1	-22	-6	19	1.2	103	90	·	·	·
SMILES	APP 5'UTR act	STAT1 blocker	STAT3 blocker	NF-kB neuron act	STAT1 act-1	STAT3 act-1	STAT3 act-2	NFkB act 2	STAT1 act-2
COC(=O)C(NC=O)C(O)(Cc1ccccc1)C(F)(F)F (centres undefined)	0	2	-63	1.6	98	158*	152*	106	101
O=C(CN1CCN(Cc2ccccc2)CC1)c1c[nH]c2ccccc12	-11	3	-42	1	97	138*	123	100	98
COCCNC(=O)c1cc2c(-c3ccc(Cl)cc3)nn(C)c2s1	16	-7	-52	0.74	106	152*	139*	103	94
Clc1ccccc1-c1ccc(/C=N/Nc2nncc(-c3ccccc3)n2)o1	-8	3	-74	1.3	96	163*	154*	103	107
O=C(N/N=C/c1c[nH]c2ccc(Br)cc12)c1ccccn1	18	-7	7	1.2	105	95	·	·	·
COC(=O)c1[nH]c2ccccc2c1NC(=O)CN1CCCCCC1	2	7	-1	0.56	93	104	·	·	·
CC(C)(CO)N=Cc1c(O)[nH]c2ccccc12	4	5	-42	1	96	142*	137*	106	99
CC(C)c1nnc(NC(=O)CSc2nnc(NC(=O)c3c(F)cccc3F)s2)s1	8	-1	11	1	100	96	·	·	·
O=c1c2ccc([N+](=O)[O-])c3cccc(c32)c2nc3ccccc3n12	8	19	-48	1	83	148*	150*	69	88
CNC1=C([N+](=O)[O-])CC([N+](=O)[O-])=C(N2CCNCC2)N1C	2	4	12	1.4	96	96	·	·	·
Cc1csc(NC(=O)/C=C/c2ccc(C)o2)n1	88	-17	0	1.8	116	99	·	·	·
Cc1nn(C)c(C(=O)N2CCc3ccccc32)c1Cl	-9	11	-48	·	90	144*	113	102	93
Cc1c(/C=N\NC(=O)C2COc3ccccc3O2)c2ccccc2n1C (centres undefined)	-91	6	-53	3.2	95	139*	98	111	107
CN(C)c1nc(OCCNC(=O)COc2ccc(Cl)cc2Cl)nc(N(C)C)n1	-3	4	-49	1.1	96	146*	127	98	91
Cc1ccc(-n2ncc3c(=O)n(CC(=O)NC4CCCCC4)cnc32)cc1	-2	0	2	1	100	103	·	·	·
